According to ChEMBL document CHEMBL1134284, “The biological effects of structural variation at the meta position of the aromatic rings and at the end of the alkenyl chain in the alkenyldiarylmethane series of non-nucleoside reverse transcriptase inhibitors” (J Med Chem, 2001):

How the values were obtained:
[1] = system: Human immunodeficiency virus type 1 (RF/HAT ISOLATE); assay: Inhibitory concentration for cytopathicity of HIV-1RF in CEM-SS cells; type: functional, organism-based; settings: Human immunodeficiency virus 1, RF
Method in brief: (§1)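 CEM-SS cells kept in RPMI 1640 with 10% heat-inactivated FBS, 2 mM glutamine, penicillin/streptomycin. Microtiter assay with cytopathic HIV-1 RF, or mock infection for toxicity. Viability read by MTS/phenazine ethosulfate reduction (absorbance 490 nm) 6 days after infection. […] Triplicate.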

[2] = Ratio of CC50/EC50 was determined; type: cell-based; settings: human, CEM-SS cells; read-out: TI
Method in brief: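 HIV-1 RF–infected CEM-SS cells (RPMI 1640, 10% heat-inactivated FBS, 2 mM glutamine, penicillin/streptomycin), plus mock-infected CEM-SS in parallel. Cell killing and viability were read by MTS/phenazine ethosulfate reduction at 490 nm 6 days after infection. […] Index = CC50 ÷ EC50. Triplicate tests.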

CEM-SS [3] = assay: Concentration required for cytotoxicity against mock infected CEM-SS cells; type: functional; settings: Homo sapiens; method in brief: as §1
[4] = target: Human immunodeficiency virus type 1 reverse transcriptase (Human immunodeficiency virus 1, UniProt Q72547); assay: Inhibitory activity against HIV-1 Reverse Transcriptase with rCdG as the template primer
Method in brief: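 Cell-free assay with purified recombinant HIV-1 RT (p66/p51 dimer). Activity measured as [32P]GTP incorporation into the poly(rC)/oligo(dG) homopolymer template/primer. IC50 is reported as inhibition of enzyme activity.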

CEM-SS [5] = assay: Inhibitory concentration for cytopathicity of HIV-1RF in CEM-SS cells; Not active; type: functional, cell-based, Homo sapiens; method in brief: as §1

CCCOC(=O)CCCC=C(c1cc(C)c(OC)c(C(=O)OC)c1)c1cc(C)c(OC)c(C(=O)OC)c1
EC50 [1]: 1.29 µM
selectivity ratio [2]: 4.2
CC50 (CEM-SS [3]): 5.4 µM
IC50 [4]: 29.7 µM

COC(=O)c1cc(C(=CCCCc2ccccc2)c2cc(Cl)c(OC)c(C(=O)OC)c2)cc(Cl)c1OC
EC50 [1]: 1.7 µM
selectivity ratio [2]: > 43
CC50 (CEM-SS [3]): > 200 µM
IC50 [4]: > 100 µM

C#CCCCC=C(c1cc(Cl)c(OC)c(C(=O)OC)c1)c1cc(Cl)c(OC)c(C(=O)OC)c1
EC50 [1]: 1.3 µM
selectivity ratio [2]: 33
CC50 (CEM-SS [3]): 42.7 µM

C=CCCCC=C(c1cc(Br)c(OC)c(C(=O)OC)c1)c1cc(Br)c(OC)c(C(=O)OC)c1
EC50 [1]: 8.2 µM
selectivity ratio [2]: > 24
CC50 (CEM-SS [3]): > 200 µM
IC50 [4]: 99 µM

COC(=O)c1cc(C(=CCCCc2ccccc2)c2cc(Br)c(OC)c(C(=O)OC)c2)cc(Br)c1OC
EC50 [1]: 13.1 µM
selectivity ratio [2]: > 15
CC50 (CEM-SS [3]): > 200 µM
IC50 [4]: > 100 µM

C=CCCCC=C(c1cc(Cl)c(OC)c(C(=O)OC)c1)c1cc(Cl)c(OC)c(C(=O)OC)c1
EC50 [1]: 13 µM
selectivity ratio [2]: > 15
CC50 (CEM-SS [3]): > 200 µM
IC50 [4]: 258 µM

CCCCCC=C(c1cc(Cl)c(OC)c(C(=O)OC)c1)c1cc(Cl)c(OC)c(C(=O)OC)c1
EC50 [1]: 16 µM
selectivity ratio [2]: > 1.8
CC50 (CEM-SS [3]): > 29.1 µM

COC(=O)CCCC=C(c1cc(C(=O)OC)c(OC)c(C(F)(F)F)c1)c1cc(C(=O)OC)c(OC)c(C(F)(F)F)c1
EC50 [1]: 14.3 µM
selectivity ratio [2]: 1.2
CC50 (CEM-SS [3]): 17.2 µM
IC50 [4]: > 200 µM

COC(=O)NCCC=C(c1cc(C)c(OC)c(C(=O)OC)c1)c1cc(C)c(OC)c(C(=O)OC)c1
EC50 [1]: 0.21 µM
selectivity ratio [2]: 59
CC50 (CEM-SS [3]): 12.4 µM
IC50 [4]: 4.93 µM

COC(=O)c1cc(C(=CCCCC(=O)N(C)C)c2cc(C)c(OC)c(C(=O)OC)c2)cc(C)c1OC
EC50 [1]: 1.51 µM
selectivity ratio [2]: 4.91
CC50 (CEM-SS [3]): 7.4 µM
IC50 [4]: 5.65 µM

COC(=O)c1cc(C(=CCCCC(=O)OCC[Si](C)(C)C)c2cc(C)c(OC)c(C(=O)OC)c2)cc(C)c1OC
EC50 [1]: 95.4 µM
selectivity ratio [2]: > 2.1
CC50 (CEM-SS [3]): > 200 µM
IC50 [4]: > 100 µM

COC(=O)c1cc(C(=CCCCSC)c2cc(Cl)c(OC)c(C(=O)OC)c2)cc(Cl)c1OC
EC50 [1]: 5.31 µM
selectivity ratio [2]: > 3.77
CC50 (CEM-SS [3]): > 20 µM
IC50 [4]: > 100 µM

CCCCCC=C(c1cc(F)c(OC)c(C(=O)OC)c1)c1cc(F)c(OC)c(C(=O)OC)c1
CC50 (CEM-SS [3]): 13.4 µM

CCOC(=O)CCCC=C(c1cc(C)c(OC)c(C(=O)OC)c1)c1cc(C)c(OC)c(C(=O)OC)c1
EC50 [1]: 0.03 µM
selectivity ratio [2]: 297
CC50 (CEM-SS [3]): 8.91 µM
IC50 [4]: 0.181 µM

CN/C(S)=N/CCC=C(c1cc(Cl)c(OC)c(C(=O)OC)c1)c1cc(Cl)c(OC)c(C(=O)OC)c1
EC50 (CEM-SS [5]): Not Active
CC50 (CEM-SS [3]): 1.36 µM
IC50 [4]: > 100 µM

CCNC(=O)NCCC=C(c1cc(Cl)c(OC)c(C(=O)OC)c1)c1cc(Cl)c(OC)c(C(=O)OC)c1
EC50 (CEM-SS [5]): Not Active
CC50 (CEM-SS [3]): 14.6 µM
IC50 [4]: > 100 µM

COC(=O)c1cc(C(=CCCN2CCOC2=O)c2cc(Br)c(OC)c(C(=O)OC)c2)cc(Br)c1OC
EC50 [1]: 0.02 µM
selectivity ratio [2]: 104
CC50 (CEM-SS [3]): 1.95 µM
IC50 [4]: 0.499 µM

COC(=O)NCCC=C(c1cc(Br)c(OC)c(C(=O)OC)c1)c1cc(Br)c(OC)c(C(=O)OC)c1
EC50 [1]: 0.2 µM
selectivity ratio [2]: 40.5
CC50 (CEM-SS [3]): 8.1 µM
IC50 [4]: 2.39 µM

COC(=O)c1cc(C(=CCCC[S+](C)[O-])c2cc(Cl)c(OC)c(C(=O)OC)c2)cc(Cl)c1OC (stereo not drawn)
EC50 [1]: 11.7 µM
selectivity ratio [2]: 3.15
CC50 (CEM-SS [3]): 36.9 µM

COC(=O)c1cc(C(=CCCN2CCOC2=O)c2cc(Cl)c(OC)c(C(=O)OC)c2)cc(Cl)c1OC
EC50 [1]: 2.15 µM
selectivity ratio [2]: 6.02
CC50 (CEM-SS [3]): 13 µM
IC50 [4]: 9.47 µM

CCCCCC=C(c1cc(C(=O)OC)c(OC)c(C(F)(F)F)c1)c1cc(C(=O)OC)c(OC)c(C(F)(F)F)c1
EC50 (CEM-SS [5]): Not Active
CC50 (CEM-SS [3]): 106 µM

COC(=O)c1cc(C(=CCCCC(=O)N(C)C)c2cc(Cl)c(OC)c(C(=O)OC)c2)cc(Cl)c1OC
EC50 [1]: 0.38 µM
selectivity ratio [2]: 6.94
CC50 (CEM-SS [3]): 2.65 µM
IC50 [4]: 0.687 µM

COC(=O)c1cc(C(=CCCNC(=O)OCC(C)C)c2cc(C)c(OC)c(C(=O)OC)c2)cc(C)c1OC
EC50 [1]: 0.76 µM
selectivity ratio [2]: 6.73
CC50 (CEM-SS [3]): 5.13 µM
IC50 [4]: 2.95 µM

COC(=O)c1cc(C(=CCCCC(=O)N2CCCCC2)c2cc(Cl)c(OC)c(C(=O)OC)c2)cc(Cl)c1OC
EC50 (CEM-SS [5]): Not Active
CC50 (CEM-SS [3]): 3.59 µM
IC50 [4]: > 100 µM

COC(=O)NCCC=C(c1cc(Cl)c(OC)c(C(=O)OC)c1)c1cc(Cl)c(OC)c(C(=O)OC)c1
EC50 [1]: 1.22 µM
selectivity ratio [2]: 10.2
CC50 (CEM-SS [3]): 12.4 µM
IC50 [4]: 4.43 µM

COC(=O)c1cc(C(=CCCCC(=O)OC(C)C)c2cc(Cl)c(OC)c(C(=O)OC)c2)cc(Cl)c1OC
EC50 [1]: 0.84 µM
selectivity ratio [2]: 42.9
CC50 (CEM-SS [3]): 36.1 µM
IC50 [4]: > 100 µM

CCOC(=O)NCCC=C(c1cc(C)c(OC)c(C(=O)OC)c1)c1cc(C)c(OC)c(C(=O)OC)c1
EC50 [1]: 0.67 µM
selectivity ratio [2]: 5.34
CC50 (CEM-SS [3]): 3.59 µM
IC50 [4]: 0.016 µM

COC(=O)c1cc(C(=CCCCS(C)(=O)=O)c2cc(Cl)c(OC)c(C(=O)OC)c2)cc(Cl)c1OC
EC50 (CEM-SS [5]): Not Active
CC50 (CEM-SS [3]): 14.9 µM

COC(=O)c1cc(C(=CCCNC(=O)OCC(C)C)c2cc(Cl)c(OC)c(C(=O)OC)c2)cc(Cl)c1OC
EC50 (CEM-SS [5]): Not Active
CC50 (CEM-SS [3]): 17.2 µM
IC50 [4]: 65.4 µM

COC(=O)CCCC=C(c1cc(F)c(OC)c(C(=O)OC)c1)c1cc(F)c(OC)c(C(=O)OC)c1
EC50 [1]: 1.9 µM
selectivity ratio [2]: 36
CC50 (CEM-SS [3]): 68.3 µM

COC(=O)c1cc(C(=CCCCC(=O)SC)c2cc(Cl)c(OC)c(C(=O)OC)c2)cc(Cl)c1OC
EC50 [1]: 2.42 µM
selectivity ratio [2]: 5.15
CC50 (CEM-SS [3]): 12.5 µM

COC(=O)c1cc(C(=CCCCC(=O)N2CCCCC2)c2cc(C)c(OC)c(C(=O)OC)c2)cc(C)c1OC
EC50 [1]: 5.37 µM
selectivity ratio [2]: 2.74
CC50 (CEM-SS [3]): 14.7 µM
IC50 [4]: 7.12 µM

CCCCCC=C(c1cc(I)c(OC)c(C(=O)OC)c1)c1cc(I)c(OC)c(C(=O)OC)c1
CC50 (CEM-SS [3]): > 316 µM

CCCOC(=O)CCCC=C(c1cc(Br)c(OC)c(C(=O)OC)c1)c1cc(Br)c(OC)c(C(=O)OC)c1
EC50 [1]: 1.14 µM
selectivity ratio [2]: > 17.5
CC50 (CEM-SS [3]): > 20 µM
IC50 [4]: 9.15 µM

COC(=O)c1cc(C(=CCCCC(=O)OC(C)C)c2cc(Br)c(OC)c(C(=O)OC)c2)cc(Br)c1OC
EC50 [1]: 4.33 µM
selectivity ratio [2]: 3.79
CC50 (CEM-SS [3]): 16.4 µM
IC50 [4]: 70.8 µM

COC(=O)c1cc(C(=CCCCC(=O)OC(C)C)c2cc(C)c(OC)c(C(=O)OC)c2)cc(C)c1OC
EC50 (CEM-SS [5]): Not Active
CC50 (CEM-SS [3]): 4.32 µM
IC50 [4]: 60.4 µM

C#CCCCC=C(c1cc(Br)c(OC)c(C(=O)OC)c1)c1cc(Br)c(OC)c(C(=O)OC)c1
EC50 [1]: 4.7 µM
selectivity ratio [2]: > 43
CC50 (CEM-SS [3]): > 200 µM
IC50 [4]: 6 µM

CCCOC(=O)CCCC=C(c1cc(Cl)c(OC)c(C(=O)OC)c1)c1cc(Cl)c(OC)c(C(=O)OC)c1
EC50 [1]: 1.29 µM
selectivity ratio [2]: 10.8
CC50 (CEM-SS [3]): 13.9 µM
IC50 [4]: 8.3 µM

CCOC(=O)NCCC=C(c1cc(Cl)c(OC)c(C(=O)OC)c1)c1cc(Cl)c(OC)c(C(=O)OC)c1
EC50 [1]: 0.71 µM
selectivity ratio [2]: 17.2
CC50 (CEM-SS [3]): 12.2 µM
IC50 [4]: 1.93 µM

CCCCCC=C(c1cc(C)c(OC)c(C(=O)OC)c1)c1cc(C)c(OC)c(C(=O)OC)c1
EC50 [1]: 6.8 µM
selectivity ratio [2]: 2.5
CC50 (CEM-SS [3]): 17.2 µM
IC50 [4]: 1 µM

COC(=O)c1cc(C(=CCCCC(OC)OC)c2cc(Cl)c(OC)c(C(=O)OC)c2)cc(Cl)c1OC
CC50 (CEM-SS [3]): 18.1 µM
IC50 [4]: > 100 µM

CCSC(=O)CCCC=C(c1cc(Cl)c(OC)c(C(=O)OC)c1)c1cc(Cl)c(OC)c(C(=O)OC)c1
EC50 [1]: 3.95 µM
selectivity ratio [2]: 3.2
CC50 (CEM-SS [3]): 12.6 µM

COC(=O)c1cc(C(=CCCNC(C)=O)c2cc(Cl)c(OC)c(C(=O)OC)c2)cc(Cl)c1OC
EC50 (CEM-SS [5]): Not Active
CC50 (CEM-SS [3]): 19.1 µM
IC50 [4]: > 100 µM

COC(=O)CCCC=C(c1cc(C)c(OC)c(C(=O)OC)c1)c1cc(C)c(OC)c(C(=O)OC)c1
EC50 [1]: 0.25 µM
selectivity ratio [2]: 24
CC50 (CEM-SS [3]): 6 µM
IC50 [4]: < 1 µM

CCCCCC=C(c1ccc(OC)c(C(=O)OC)c1)c1ccc(OC)c(C(=O)OC)c1
CC50 (CEM-SS [3]): 14 µM
